Sampled rows, rich in hits. Any-hit rate of the full collection: about 3.7%.
KCNQ1 inh: inhibitors of human KCNQ1 potassium channel | CHO-K1 KCNQ1, FluxOR thallium flux fluorescence; stronger effect = higher value | B-score at 10 µM | actives 1.3% (n = 310,000) | P51787;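 active = compounds whose thallium flux B-score, printed positive for inhibition, exceeds three library SD while starting fluorescence stays within three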;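 also: channel opened by potassium depolarization with thallium stimulus after 20 min compound exposure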
Kir21 block: Kir2.1 (mouse) channel inhibition; P35561; HEK293-Kir2.1, FluxOR thallium flux fluorescence; stronger effect = lower value; B-score at 10 µM; actives 0.85% (n = 310,000); AID 1672;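 active = fluorescence ratio B-score at or below minus 3 SD of library scores, with starting-brightness B-score within 2 SD, cut at about -4.2 in these data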;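 also: channel flux triggered by added potassium and thallium sulfate stimulus; B-score of peak minus minimum fluorescence over baseline after thallium stimulus; more negative B-score means stronger Kir2.1 block with less thallium influx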
KCNQ1 act: potentiates or activates the human KCNQ1 potassium channel; CHO-K1 KCNQ1, thallium flux FluxOR fluorescence; stronger effect = higher value; actives 0.35% (n = 310,000); B-score at 10 µM;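 active = fluorescence ratio B-score, a plate-corrected score, at least three library SD, with initial intensity B-score within 5 SD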
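System: CHO-K1 cells stably expressing KCNQ1 / Medium: assay buffer for compound exposure, DMSO matched across wells / Reagent: thallium- and potassium-containing depolarizing buffer / Compound: one concentration, matched DMSO / Incubation: 20 min compound pretreatment at room temperature / Measured by: kinetic FluxOR fluorescence, 10 s baseline plus 110 s post-stimulus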
hERG rescue: compounds protecting human hERG from proarrhythmic drug block; Q12809; CHO-hERG, FluxOR thallium flux, dofetilide IC70 present; activation (rescue from dofetilide block), less the hit threshold, % at 10 µM; actives 0.51% (n = 310,000); AID 1511;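 active = activation above the mean of controls blocked by dofetilide plus 5 SD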;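 also: thallium influx through hERG after potassium depolarization seen as dye fluorescence rise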
KCNK3 inh: human KCNK3 channel inhibition, primary screen. O14649. CHO-KCNK3 thallium flux, FluxOR fluorescence; stronger effect = lower value. B-score at 10 µM. actives 0.84% (n = 340,000);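 active = B-score under library mean minus 4 SD, starting fluorescence ratio at most library mean plus 5 SD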;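 also: more negative B-score means stronger inhibition of thallium flux through KCNK3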
KCNK9 inh-1: human KCNK9 channel inhibition; B-score at 10 µM; actives 1.2% (n = 310,000); Q9NPC2; HEK293 KCNK9, FluxOR thallium flux fluorescence; stronger effect = lower value; AID 488922;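 active = ratio B-score over 3 SD below the library mean, with starting fluorescence within 5 SD of its mean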;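 also: negative B-score means less thallium flux so channel inhibition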
hERG inh: hERG (human) inhibition as Kir2.1 counter-screen; shares compounds with Kir21 block; hERG-expressing cells, thallium flux; inhibition, % at 10 µM; actives 20% (n = 320);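 also: host cells are CHO cells stably expressing hERG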
KCNK9 inh-2: tests whether Kir2.1 inhibitors also affect human KCNK9; KCNK9-expressing cells, ion flux inhibition; shares compounds with Kir21 block; actives 5% (n = 320); inhibition, % at 10 µM
Kir21 ephys inh: blocks mouse Kir2.1 current in automated electrophysiology. inhibition, % at 25 µM. shares compounds with Kir21 block. Kir2.1 cells, automated patch-clamp current inhibition. actives 71% (n = 320)
KCNQ1 block val: reconfirmed blocker of the human KCNQ1 potassium channel; KCNQ1 cell line, FluxOR thallium flux fluorescence; inhibition, % at 10 µM; actives 93% (n = 1,600); shares compounds with KCNQ1 inh;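 active = primary screen active, with duplicate mean exceeding buffer control mean plus 3 SD of buffer wells, cut at about 28% in these data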
CHO KCNQ1 ctr: KCNQ1 inhibitor counter-screen hit in parental CHO cells; actives 21% (n = 1,600); fluorescence ratio (Tl flux) at 10 µM; parental CHO-K1, FluxOR thallium flux fluorescence ratio; stronger effect = lower value; zero means no signal rise above baseline; shares compounds with KCNQ1 inh;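 active = mean of duplicate thallium-flux fluorescence ratios in parental host cells more than 5 SD below the buffer control mean, cut at about 0.38 in these data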;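 also: ratio is peak minus minimum fluorescence divided by baseline fluorescence; actives read low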
KCNQ1 APC inh: blocks human KCNQ1 current in automated patch clamp. shares compounds with KCNQ1 inh. KCNQ1-CHO cells. calls only at 10 µM. actives 20% (n = 490). AID 624120;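 active = KCNQ1 current drop exceeding 3 SD of negative control wells, seen in both duplicate runs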;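 also: steady state current during a 2 s step from -80 to +40 mV; negative values mean current inhibition and positive values mean potentiation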
KCNQ2 spec: KCNQ1 inhibitor that also blocks rat KCNQ2 channel; shares compounds with KCNQ1 inh; KCNQ2 cells, FluxOR thallium flux fluorescence; inhibition, % at 10 µM; actives 71% (n = 1,600); AID 651746;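 active = mean percent inhibition of the KCNQ2 thallium signal more than 5 SD above the buffer-only control wells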;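 also: KCNQ2 expressed in CHO cells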
KCNQ1 KCNE1 spec: human KCNQ1/KCNE1 inhibition in KCNQ1 specificity screen; actives 77% (n = 1,600); shares compounds with KCNQ1 inh; inhibition, % at 10 µM; KCNQ1/KCNE1 cells, FluxOR thallium flux fluorescence;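 active = mean percent inhibition of duplicate wells above the buffer-only control mean plus 3 SD of those controls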
Target sequence (P51787 whole entry, looked up): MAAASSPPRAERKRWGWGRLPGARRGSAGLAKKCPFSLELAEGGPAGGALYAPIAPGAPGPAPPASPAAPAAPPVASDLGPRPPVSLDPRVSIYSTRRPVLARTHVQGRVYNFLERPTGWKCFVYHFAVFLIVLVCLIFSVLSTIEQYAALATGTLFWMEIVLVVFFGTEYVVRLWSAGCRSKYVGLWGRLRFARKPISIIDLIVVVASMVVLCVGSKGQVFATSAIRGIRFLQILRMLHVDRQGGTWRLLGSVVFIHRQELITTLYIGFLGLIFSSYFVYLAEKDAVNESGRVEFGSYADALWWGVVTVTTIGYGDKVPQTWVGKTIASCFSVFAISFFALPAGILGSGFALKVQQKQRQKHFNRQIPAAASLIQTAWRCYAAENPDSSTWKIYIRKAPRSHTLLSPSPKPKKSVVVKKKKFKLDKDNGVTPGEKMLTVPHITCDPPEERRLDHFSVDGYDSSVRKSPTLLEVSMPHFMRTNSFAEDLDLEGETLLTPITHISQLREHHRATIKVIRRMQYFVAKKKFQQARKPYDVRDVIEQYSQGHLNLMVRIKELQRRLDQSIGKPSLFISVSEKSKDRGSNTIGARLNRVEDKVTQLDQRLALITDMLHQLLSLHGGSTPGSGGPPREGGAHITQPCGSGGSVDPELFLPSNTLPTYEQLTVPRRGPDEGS
KCNK9 block conf: human KCNK9 inhibitor confirmation; shares compounds with KCNK9 inh-1; HEK293 KCNK9 cells, FluxOR thallium flux fluorescence; inhibition, % at 10 µM; actives 43% (n = 4,900);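 active = thallium signal inhibited by more than 5 SD of the compound-free buffer control wells, on both duplicate plates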
Kir2-1 spec: tests whether KCNK9 modulators also affect mouse Kir2.1. shares compounds with KCNK9 inh-1. Kir2.1 cells, FluxOR thallium flux fluorescence. inhibition, % at 10 µM. actives 4% (n = 4,900). AID 492993;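 active = thallium signal drop more than 5 SD beyond the mean of the no-compound control wells, seen in both duplicate plates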;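 also: signal is fluorescence rise after thallium addition divided by baseline fluorescence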
HEK293 Tl ctr: second counter-screen for KCNK9 modulators: effect in non-induced cells | shares compounds with KCNK9 inh-1 | non-induced KCNK9-HEK293, FluxOR thallium flux | inhibition, % at 10 µM | actives 40% (n = 4,900);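 active = thallium signal drop beyond 5 SD of the untreated control mean, on both duplicate plates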
Large screens that a line does not name were inactive (follow-up assays come after a bar, where shown). Unless noted, no rule for the calls is given here.

CCc1ccc(CN2CCN(Cc3ccc(SC)cc3)CC2)cc1	Kir21 block -7.15 | hERG inh 60.0% | KCNK9 inh-2 inactive | Kir21 ephys inh 15.4% | KCNK9 block conf inactive | Kir2-1 spec 60.0% | HEK293 Tl ctr inactive
COC(=O)C1=C(c2ccc(OC(F)(F)F)cc2)C[C@@H]2CC[C@H]1N2C(=O)NC1CC1	none (no result: KCNQ1 inh, Kir21 block, KCNQ1 act, hERG rescue, KCNK9 inh-1)
CCN1CCN(Cc2ccc(C)cc2)CC1	none
CN1/C(=C\C=C2C(=O)NC(=S)NC2=O)C(C)(C)c2ccccc21	none
Nc1ccc2ccc3cccc[n+]3c2c1	KCNQ1 inh 24 | KCNQ1 block val active | CHO KCNQ1 ctr 0.0075 | KCNQ2 spec inactive | KCNQ1 KCNE1 spec inactive
CC(=O)N(C)CC#CCN1CCC(O)CC1	none
CCCCCCn1c(=O)c(C(=O)Nc2ncccc2O)c(O)c2ccccc21	KCNQ1 inh 7 | KCNQ1 block val 58.5 | CHO KCNQ1 ctr inactive | KCNQ2 spec 62.0% | KCNQ1 KCNE1 spec 50.0%
Fc1ccc(C(OCCN2CCCC2)c2ccc(Br)cc2)cc1 (centres undefined)	Kir21 block -8.38 | hERG inh 70.0% | KCNK9 inh-2 inactive | Kir21 ephys inh inactive
C[n+]1c(-c2ccccc2)c2cc(N)ccc2c2ccc(N)cc21	none
CCC(=O)c1ccc(OCC(=O)N2CCN(CC(=O)Nc3ccccc3C(F)(F)F)CC2)cc1	none (no result: KCNQ1 inh, Kir21 block, KCNQ1 act, hERG rescue, KCNK9 inh-1)
CC1(C)OC(c2ccccc2)=C/C(=C/C=C2C(=O)NC(=S)NC2=O)O1	KCNQ1 inh 15 (no result: KCNK3 inh) | KCNQ1 block val 82.0 | CHO KCNQ1 ctr 0.341 | KCNQ2 spec inactive | KCNQ1 KCNE1 spec inactive
O=C(c1ccco1)c1cn(Cc2ccccc2Cl)c2ccccc12	KCNQ1 inh 7, KCNK9 inh-1 -7.54 | KCNQ1 block val 91.0 | CHO KCNQ1 ctr inactive | KCNQ1 APC inh inactive | KCNQ2 spec 102.3% | KCNQ1 KCNE1 spec 152.5%
COP(=S)(OC)Oc1ccc(Sc2ccc(OP(=S)(OC)OC)cc2)cc1	none (no result: KCNQ1 inh, Kir21 block, KCNQ1 act, hERG rescue, KCNK9 inh-1)
CC(C)C(NC(=O)C(C(C)C)N(C)C)C(=O)N(C)C(C(=O)N1CCCC1C(=O)N1CCCC1C(=O)NCc1ccccc1)C(C)C (centres undefined)	none (no result: KCNQ1 inh, Kir21 block, KCNQ1 act, hERG rescue, KCNK9 inh-1)
O=c1cc(C(F)(F)F)c2cc3c4c(c2o1)CCCN4CCC3	KCNQ1 inh 37 | KCNQ1 block val active | CHO KCNQ1 ctr 0.0225 | KCNQ2 spec inactive | KCNQ1 KCNE1 spec inactive
CCCCCn1c(=O)c(C(=O)Nc2ccccc2N)c(O)c2ccccc21	none
Cc1cccc(CCNCc2cc3cccc(C)c3[nH]c2=O)c1	Kir21 block -6.86 | hERG inh inactive | KCNK9 inh-2 inactive | Kir21 ephys inh 33.1%
CCCCCSc1cc(OC)c(CCN(C)C)cc1OC	Kir21 block -6.32 | hERG inh 57.0% | KCNK9 inh-2 inactive | Kir21 ephys inh 56.3%
Cc1nc2ccccc2c(=O)n1/N=C/c1cc(Br)cc(Br)c1O	none
COC(=O)C1=C(c2ccc(OCc3ccccc3)cc2)C[C@@H]2CC[C@H]1N2C(=O)NCc1ccc(N(C)C)cc1	none (no result: KCNQ1 inh, Kir21 block, KCNQ1 act, hERG rescue, KCNK9 inh-1)
CN(C)C(=S)SSC(=S)N(C)C	KCNQ1 inh 16 | KCNQ1 block val inactive | CHO KCNQ1 ctr inactive | KCNQ2 spec inactive | KCNQ1 KCNE1 spec inactive
CN(C)CCOC(=O)c1cn(Cc2ccccc2)c2ccccc12	Kir21 block -7.02 | hERG inh 53.0% | KCNK9 inh-2 inactive | Kir21 ephys inh 33.3%
COC(=O)C1C(C(=O)O)C2(Cl)C(Cl)=C(Cl)C1(Cl)C2(Cl)Cl (centres undefined)	none (no result: KCNQ1 inh, Kir21 block, KCNQ1 act, hERG rescue, KCNK9 inh-1)
Cc1ccc(CN2CCN(Cc3ccccc3F)CC2)cc1	Kir21 block -10.7 | hERG inh inactive | KCNK9 inh-2 inactive | Kir21 ephys inh 57.8%
CCOc1ccc(Cl)cc1CNCCc1ccccc1F	Kir21 block -8.94 | hERG inh inactive | KCNK9 inh-2 inactive | Kir21 ephys inh 52.4%
CCCCCCn1c(=O)c(C(=O)Nc2cnccn2)c(O)c2ccccc21	KCNQ1 inh 9 | KCNQ1 block val 43.5 | CHO KCNQ1 ctr inactive | KCNQ2 spec inactive | KCNQ1 KCNE1 spec inactive
Fc1ccc(C(OCCN2CCCC2)c2ccc(F)cc2)cc1	none
COC(=O)C1=C(c2ccc(OC)c(OC)c2)C[C@@H]2CC[C@H]1N2C(=O)NCCCOC(C)C	none (no result: KCNQ1 inh, Kir21 block, KCNQ1 act, hERG rescue, KCNK9 inh-1)
